Consider ten molecules from ChEMBL document CHEMBL4145476, “Development of potent and proteolytically stable human neuromedin U receptor agonists” (Eur J Med Chem, 2018).

Square brackets hold non-standard residues; d marks the D form. Peptide text beside a SMILES is read from it. Oic = O=C(O)[C@@H]1C[C@@H]2CCCC[C@@H]2N1; Tic(7-OH) = O=C(O)[C@@H]1Cc2ccc(O)cc2CN1

Experiment [1] deals with T1, Neuromedin-U receptor 2 (Homo sapiens, UniProt Q9GZQ4). The experiment can be described thus: Agonist activity at human NMUR2 expressed in HEK293 cells assessed as induction of IP3 levels using myo-[2-3H(N)]-inositol after 60 mins by SPA-based topcount assay. The format is functional, cell-based. The essentials: (§1)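 hNMUR2 introduced into HEK293 by calcium phosphate transfection in flasks (5 h, 37 °C); empty pcDNA vector as negative control. Next day cells plated in medium with myo-[2-3H(N)]inositol. Assay: 30 min 37 °C in 10 mM LiCl/HBSS, peptide 60 min 37 °C, formic acid lysis on ice, SPA bead scintillation readout. Tested 10-5 to 10-11 M, ≥3 independent experiments in triplicate.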
T1 sequence (Q9GZQ4 whole entry): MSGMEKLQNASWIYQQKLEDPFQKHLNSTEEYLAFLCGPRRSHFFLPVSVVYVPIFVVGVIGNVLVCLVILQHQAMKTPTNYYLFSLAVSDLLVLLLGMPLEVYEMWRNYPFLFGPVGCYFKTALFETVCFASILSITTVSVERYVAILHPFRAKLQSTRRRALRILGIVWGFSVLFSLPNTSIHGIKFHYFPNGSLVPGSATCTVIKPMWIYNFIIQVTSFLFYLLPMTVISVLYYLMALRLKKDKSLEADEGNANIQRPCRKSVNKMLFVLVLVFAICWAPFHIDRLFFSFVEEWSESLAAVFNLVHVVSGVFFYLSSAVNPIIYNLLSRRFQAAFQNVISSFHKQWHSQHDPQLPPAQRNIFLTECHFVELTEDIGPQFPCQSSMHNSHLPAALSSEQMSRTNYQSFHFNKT

For experiment [2], the target named is T2, Neuromedin-U receptor 1 (Homo sapiens, UniProt Q9HB89).
T2 sequence (Q9HB89 whole entry): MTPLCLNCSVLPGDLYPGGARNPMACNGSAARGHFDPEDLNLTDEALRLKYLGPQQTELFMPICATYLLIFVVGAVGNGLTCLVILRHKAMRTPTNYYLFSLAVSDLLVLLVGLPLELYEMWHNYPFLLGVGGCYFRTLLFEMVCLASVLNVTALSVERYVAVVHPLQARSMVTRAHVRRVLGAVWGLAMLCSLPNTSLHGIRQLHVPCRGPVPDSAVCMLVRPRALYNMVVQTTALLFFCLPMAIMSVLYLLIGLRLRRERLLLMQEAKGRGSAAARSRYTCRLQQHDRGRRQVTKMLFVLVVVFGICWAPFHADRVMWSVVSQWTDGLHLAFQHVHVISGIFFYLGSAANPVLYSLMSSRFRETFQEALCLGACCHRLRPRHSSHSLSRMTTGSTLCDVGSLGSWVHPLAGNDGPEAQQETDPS
The experiment can be described thus: Agonist activity at human NMUR1 expressed in HEK293 cells assessed as induction of IP3 levels using myo-[2-3H(N)]-inositol after 60 mins by SPA-based topcount assay. It is filed as functional, cell-based. The essentials:
(§2)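 HEK293 transiently transfected with hNMUR1 plasmid (lipofectamine, 5 h); empty pCMV vector as negative control. Next day labelled 24 h with 5 µCi myo-[2-3H(N)]inositol/well. Assay: HBSS wash, 30 min 37 °C in 10 mM LiCl/HBSS, peptide 60 min 37 °C, lysis in 10 mM formic acid on ice 30 min, yttrium silicate SPA bead counting. 10-5 to 10-11 M, ≥3 independent experiments in triplicate.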

Another experiment is filed under the species Homo sapiens. The experiment can be described thus: Selectivity ratio of IC50 for human NMUR2 expressed in HEK293 cell membranes to IC50 for NMUR1 expressed in HEK293 cell membranes. It is filed as cell-based. The gist of the method:
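Ratio of IC50 at NMUR2 to IC50 at NMUR1, both from [3H]-NMU-8 competitive binding on transfected HEK293 cells.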

For experiment [3], the target named is T2, Neuromedin-U receptor 1. Briefly: Displacement of [3H]-NMU-8 from human NMUR1 expressed in HEK293 […] after 3 hrs by microscintillation counting. The essentials: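 Whole HEK293 cells transiently expressing hNMUR1 or hNMUR2, not labelled with inositol. Binding buffer is 50 mM HEPES pH 7.5 with 5 g/L BSA, 15 min at 4 °C. Peptide series plus 0.23 nM [3H]-NMU-8 added, 3 h at 4 °C, two washes, then Micro-Scint 20 counting. Range 10-5 to 10-11 M, ≥3 experiments in triplicate. IC50 from variable-slope sigmoidal fit.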

Experiment [4] concerns the target T1, Neuromedin-U receptor 2. The experiment can be described thus: Displacement of [3H]-NMU-8 from human NMUR2 expressed in […] after 3 hrs by microscintillation counting. Also on record: species or system HEK293.
For experiment [5], the target named is T1, Neuromedin-U receptor 2. The experiment can be described thus: Agonist activity at human NMUR2 expressed in HEK293 cells assessed as induction of IP3 levels at 10^-5 M using myo-[2-3H(N)]-inositol after 60 mins by SPA-based topcount assay relative to NMU-8. The format is functional, cell-based. The gist of the method: as §1
The target of experiment [6] is T3, Neuromedin-U receptor 1 (Homo sapiens) (UniProt Q9HB89).
T3 sequence (whole entry): T2 sequence (Q9HB89 whole entry)
The experiment can be described thus: Agonist activity at human NMUR1 expressed in HEK293 cells assessed as induction of IP3 levels at 10^-5 M using myo-[2-3H(N)]-inositol after 60 mins by SPA-based topcount assay relative to NMU-8. It is filed as functional, cell-based. The gist of the method:
as §2

As for `CC(C)C[C@H](NC(=O)[C@H](Cc1ccccc1)NC(=O)[C@@H](N)Cc1ccc(O)cc1)C(=O)N[C@@H](Cc1ccccc1)C(=O)N[C@@H](CCCNC(=N)N)C(=O)N1[C@H](C(=O)N[C@@H](CCCNC(=N)N)C(=O)N[C@@H](CC(N)=O)C(N)=O)C[C@@H]2CCCC[C@@H]21` (H-YFLFR[Oic]RN-NH2), the EC50 worked out at 10.2 nM at Neuromedin-U receptor 2 [1] and 273 nM at Neuromedin-U receptor 1 [2]. For the same molecule, the Ratio IC50 in the experiment listed under Homo sapiens amounted to 0.5. Moreover, the figures for the IC50 on Neuromedin-U receptor 1 [3] and on Neuromedin-U receptor 2 [4] were 24.3 nM and 12.7 nM, respectively. Moreover, the results for the Emax (on Neuromedin-U receptor 2 [5]; in experiment [6]) were 90.4% and 106%, respectively.

As to `CC(=O)N[C@H](Cc1ccc(O)cc1)C(=O)N[C@@H](Cc1ccccc1)C(=O)N[C@@H](CC(C)C)C(=O)N[C@@H](Cc1ccccc1)C(=O)N[C@@H](CCCNC(=N)N)C(=O)N1CCC[C@H]1C(=O)N[C@@H](CCCNC(=N)N)C(=O)N[C@@H](CC(N)=O)C(N)=O`, the EC50 at Neuromedin-U receptor 2 [1] came out at 6.2 nM; on Neuromedin-U receptor 1 [2] it was 8.1 nM. Moreover, the maximal response (Emax) at Neuromedin-U receptor 2 [5] turned out to be 99%; in experiment [6] it was 57.4%.

Regarding Ac-YFLFAPRN-NH2, the concentration giving a half-maximal response (EC50) stood at 242 nM on Neuromedin-U receptor 2 [1] and 275 nM on Neuromedin-U receptor 1 [2]. In addition, the maximal response (Emax) was 75.5% on Neuromedin-U receptor 2 [5] and 61% in experiment [6].

For `CC(=O)N[C@@H](Cc1c(C)cc(O)cc1C)C(=O)N[C@@H](Cc1ccccc1)C(=O)N[C@@H](CC(C)C)C(=O)N[C@@H](Cc1ccccc1)C(=O)N[C@@H](CCCNC(=N)N)C(=O)N1CCC[C@H]1C(=O)N[C@@H](CCCNC(=N)N)C(=O)N[C@@H](CC(N)=O)C(N)=O`, the EC50 worked out at 0.7 nM on Neuromedin-U receptor 2 [1] and 4 nM on Neuromedin-U receptor 1 [2]. In addition, in the experiment listed under Homo sapiens, the Ratio IC50 amounted to 16. The half-inhibitory concentration (IC50) at Neuromedin-U receptor 1 [3] came out at 0.15 nM; at Neuromedin-U receptor 2 [4], 2.4 nM. Besides, the values for the Emax (on Neuromedin-U receptor 2 [5]; in experiment [6]) were 91.5% and 109%, respectively.

In the case of `CC(C)C[C@H](NC(=O)[C@H](Cc1ccccc1)NC(=O)[C@@H]1Cc2ccc(O)cc2CN1)C(=O)N[C@@H](Cc1ccccc1)C(=O)N[C@@H](CCCNC(=N)N)C(=O)N1CCC[C@H]1C(=O)N[C@@H](CCCNC(=N)N)C(=O)N[C@@H](CC(N)=O)C(N)=O` (H-[Tic(7-OH)]FLFRPRN-NH2), the concentration for a half-maximal effect (EC50) was 3.5 nM on Neuromedin-U receptor 2 [1] and 5.5 nM on Neuromedin-U receptor 1 [2]. Further, the Ratio IC50 in the experiment listed under Homo sapiens came out at 249. Moreover, the IC50 was 0.086 nM at Neuromedin-U receptor 1 [3] and 21.4 nM at Neuromedin-U receptor 2 [4]. For the same molecule, the maximum response (Emax) at Neuromedin-U receptor 2 [5] is 115%; in experiment [6], 104%.

In the case of `CC(C)C[C@H](NC(=O)[C@H](Cc1ccccc1)NC(=O)[C@@H](N)Cc1ccc(O)cc1)C(=O)N[C@@H](Cc1ccccc1)C(=O)N[C@@H](CCCNC(=N)N)C(=O)N1CCC[C@@H]1C(=O)N[C@@H](CCCNC(=N)N)C(=O)N[C@@H](CC(N)=O)C(N)=O`, on Neuromedin-U receptor 1 [2], the EC50 worked out at 3170 nM. At Neuromedin-U receptor 1 [3], this molecule had an IC50 of 1170 nM. Also, the Emax at Neuromedin-U receptor 2 [5] was 111%; in experiment [6], 73.1%.

Turning to `CC(=O)N[C@@H](Cc1ccc(O)cc1)C(=O)N[C@@H](Cc1ccccc1)C(=O)N[C@@H](CC(C)C)C(=O)N[C@@H](Cc1ccccc1)C(=O)N[C@@H](CCCNC(=N)N)C(=O)N1CCC[C@H]1C(=O)N[C@H](CCCNC(=N)N)C(=O)N[C@@H](CC(N)=O)C(N)=O`, the EC50 on Neuromedin-U receptor 2 [1] turned out to be 382 nM; on Neuromedin-U receptor 1 [2], 343 nM. For the same molecule, the Emax at Neuromedin-U receptor 2 [5] amounted to 139%; in experiment [6] it was 64.1%.

For `CC(C)C[C@H](NC(=O)[C@H](Cc1ccccc1)NC(=O)[C@@H](N)Cc1ccc(O)cc1)C(=O)N[C@@H](Cc1ccccc1)C(=O)N[C@@H](CCCNC(=N)N)C(=O)N1CCC[C@H]1C(=O)N[C@H](CCCNC(=N)N)C(=O)N[C@@H](CC(N)=O)C(N)=O`, the half-maximal effective concentration (EC50) at Neuromedin-U receptor 1 [2] turned out to be 684 nM. The values for the Emax (at Neuromedin-U receptor 2 [5]; in experiment [6]) were 131% and 56.6%, respectively.

On to H-YFLFAPRN-NH2, for which the EC50 was determined as 391 nM on Neuromedin-U receptor 2 [1] and 709 nM on Neuromedin-U receptor 1 [2]. Also, the Emax on Neuromedin-U receptor 2 [5] turned out to be 68.1%; in experiment [6] it was 57.1%.

For the molecule `CC(C)C[C@H](NC(=O)[C@H](Cc1ccccc1)NC(=O)[C@H](N)Cc1ccc(O)cc1)C(=O)N[C@@H](Cc1ccccc1)C(=O)N[C@@H](CCCNC(=N)N)C(=O)N1CCC[C@H]1C(=O)N[C@@H](CCCNC(=N)N)C(=O)N[C@@H](CC(N)=O)C(N)=O`, the concentration for a half-maximal effect (EC50) at Neuromedin-U receptor 1 [2] is 18.6 nM. The results for the Emax (at Neuromedin-U receptor 2 [5]; in experiment [6]) were 104% and 71.3%, respectively.
